Here are results for twelve compounds from ChEMBL document CHEMBL1123920, “Leukotriene D4 antagonists and 5-lipoxygenase inhibitors. Synthesis of benzoheterocyclic [(methoxyphenyl)amino]oxoalkanoic acid esters” (J Med Chem, 1987).

pIC50: −log10 of the molar value.

Test [1] has as its system Cavia porcellus. The test can be described thus: Ability to inhibit the Ovalbumin induced bronchospasm in guinea pig was determined in vivo at a dose of 50 mg/kg id. Format: functional. The conditions noted are these: route intraduodenal. Summed up: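 Guinea pigs were challenged with LTD4 or ovalbumin to induce bronchospasm, and test agent was given intraduodenally. Read-out is percent inhibition of bronchospasm. Significance uses a two-tailed Student's t test (p < 0.05). N is the number of treated animals.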

Test [2] concerns Cysteinyl leukotriene receptor (Cavia porcellus). The test can be described thus: Inhibition of LTD4 induced bronchospasm in guinea pig was determined in at 50 mg/kg i.d.
Test [3] deals with T1, Polyunsaturated fatty acid 5-lipoxygenase (Rattus norvegicus, UniProt P12527).
T1 sequence (P12527 whole entry): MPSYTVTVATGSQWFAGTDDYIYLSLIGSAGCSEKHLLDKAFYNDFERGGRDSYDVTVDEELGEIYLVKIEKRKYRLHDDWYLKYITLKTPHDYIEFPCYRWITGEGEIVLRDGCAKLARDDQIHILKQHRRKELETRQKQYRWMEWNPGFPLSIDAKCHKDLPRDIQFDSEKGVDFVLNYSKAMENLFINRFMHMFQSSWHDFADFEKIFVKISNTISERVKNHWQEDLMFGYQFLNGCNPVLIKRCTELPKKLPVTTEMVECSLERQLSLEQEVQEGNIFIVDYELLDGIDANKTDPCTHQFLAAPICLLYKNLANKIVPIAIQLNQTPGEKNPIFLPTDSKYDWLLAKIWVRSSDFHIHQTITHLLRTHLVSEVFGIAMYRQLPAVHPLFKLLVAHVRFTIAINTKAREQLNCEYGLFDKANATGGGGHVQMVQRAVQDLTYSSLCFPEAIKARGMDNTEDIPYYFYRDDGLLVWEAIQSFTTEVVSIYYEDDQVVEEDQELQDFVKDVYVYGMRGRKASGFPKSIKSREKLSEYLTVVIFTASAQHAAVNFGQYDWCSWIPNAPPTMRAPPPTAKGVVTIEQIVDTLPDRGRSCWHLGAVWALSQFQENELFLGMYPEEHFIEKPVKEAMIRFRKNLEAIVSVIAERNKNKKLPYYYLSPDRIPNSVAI
The test can be described thus: (§1) Ability to inhibit Lipoxygenase in vitro was determined.

Test [4] addresses T1, Polyunsaturated fatty acid 5-lipoxygenase. The test can be described thus: Ability to inhibit the rat Lipoxygenase in vitro was determined. The procedure, abridged: (§2)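 Source is rat polymorphonuclear leukocyte (PMN) 5-lipoxygenase. IC50 values come from nonlinear regression analysis, significant at p < 0.05.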
Test [5] has as its target T2, Polyunsaturated fatty acid 5-lipoxygenase (Rattus norvegicus) (UniProt P12527).
T2 sequence (whole entry): T1 sequence (P12527 whole entry)
The test can be described thus: Ability to inhibit Lipoxygenase in vitro was determined; NA is <50% inhibition at 100 uM. Summed up: as §2

In test [6] the target is T1, Polyunsaturated fatty acid 5-lipoxygenase. Described as §1. Summed up:
as §2
This is another data set of the same source.

The species entered for test [7] is Rattus norvegicus. The test can be described thus: Tested for metabolic activation counted as mean number of revertants in strains TA98, TA100, TA1535, and TA1538, three plates per treatment at 2.0 mg per plate, without activation in the absence of S-9 rat liver homogenates in Ames test. Format: functional, organism-based. A general note: The Ames test detects mutagens through reverse mutation in bacteria.

The species entered for test [8] is Rattus norvegicus. The test can be described thus: Tested for metabolic activation counted as mean number of revertants in strains TA98, TA100, TA1535, and TA1538, three plates per treatment at 0.06 mg per plate, without activation in the absence of S-9 rat liver homogenates in Ames test. It counts as functional, organism-based.
The species named for test [9] is Rattus norvegicus. The test can be described thus: Tested for metabolic activation counted as mean number of revertants in strains TA98, TA100, TA1535, and TA1538, three plates per treatment at 0.6 mg per plate, with activation provided by S-9 rat liver in Ames test. It counts as functional.
The species entered for test [10] is Rattus norvegicus. The test can be described thus: Tested for metabolic activation counted as mean number of revertants in three plates per treatment at 0.02 mg per plate, with activation provided by S-9 rat liver homogenates in Ames test. Format: functional, organism-based.
The species entered for test [11] is Rattus norvegicus. The test can be described thus: Tested for metabolic activation counted as mean number of revertants in strains TA98, TA100, TA1535, and TA1538, three plates per treatment at 0.6 mg per plate, without activation in the absence of S-9 rat liver homogenates in Ames test. It counts as functional, organism-based.
For test [12], the species on record is Rattus norvegicus. The test can be described thus: Tested for metabolic activation counted as mean number of revertants in strains TA98, TA100, TA1535, and TA1538, three plates per treatment at 0.02 mg per plate, without activation in the absence of S-9 rat liver homogenates in Ames test. Format: functional, organism-based.
For test [13], the species on record is Rattus norvegicus. The test can be described thus: Tested for metabolic activation counted as mean number of revertants in strains TA98, TA100, TA1535, and TA1538, three plates per treatment at 0.2 mg per plate, without activation in the absence of S-9 rat liver homogenates in Ames test. It counts as functional, organism-based.
The species named for test [14] is Rattus norvegicus. The test can be described thus: Tested for metabolic activation counted as mean number of revertants in strains TA98, TA100, TA1535, and TA1538, three plates per treatment at 0.2 mg per plate, with activation provided by S-9 rat liver in Ames test. It counts as functional.
The species entered for test [15] is Rattus norvegicus. The test can be described thus: Tested for metabolic activation counted as mean number of revertants in strains TA98, TA100, TA1535, and TA1538, three plates per treatment at 2.0 mg per plate, with activation provided by S-9 rat liver homogenates in Ames test. Format: functional, organism-based.
The species named for test [16] is Rattus norvegicus. The test can be described thus: Tested for metabolic activation counted as mean number of revertants in three plates per treatment at 0.06 mg per plate, with activation provided by S-9 rat liver homogenates in Ames test. It counts as functional, organism-based.
The species named for test [17] is Rattus norvegicus. The test can be described thus: Tested for metabolic activation counted as mean number of revertants in strains TA98, TA100, TA1535, and TA1538, three plates per treatment at 0.05 mg per plate, without activation in the absence of S-9 rat liver homogenates in Ames test. It counts as functional, organism-based.
The species named for test [18] is Rattus norvegicus. The test can be described thus: Tested for metabolic activation counted as mean number of revertants in strains TA98, TA100, TA1535, and TA1538, three plates per treatment at 0.15 mg per plate, with activation provided by S-9 rat liver homogenates in Ames test. Format: functional, organism-based.
The species named for test [19] is Rattus norvegicus. The test can be described thus: Tested for metabolic activation counted as mean number of revertants in strains TA98, TA100, TA1535, and TA1538, three plates per treatment at 0.015 mg per plate, without activation in the absence of S-9 rat liver homogenates in Ames test. Format: functional, organism-based.
The species named for test [20] is Rattus norvegicus. The test can be described thus: Tested for metabolic activation counted as mean number of revertants in strains TA98, TA100, TA1535, and TA1538, three plates per treatment at 0.05 mg per plate, with activation provided by S-9 rat liver homogenates in Ames test. Format: functional, organism-based.
Test [21] is filed under the species Rattus norvegicus. The test can be described thus: Tested for metabolic activation counted as mean number of revertants in strains TA98, TA100, TA1535, and TA1538, three plates per treatment at 0.005 mg per plate, with activation provided by S-9 rat liver homogenates in Ames test. It counts as functional, organism-based.
The species entered for test [22] is Rattus norvegicus. The test can be described thus: Tested for metabolic activation counted as mean number of revertants in strains TA98, TA100, TA1535, and TA1538, three plates per treatment at 0.015 mg per plate, with activation provided by S-9 rat liver homogenates in Ames test. Format: functional, organism-based.
Test [23] is filed under the species Rattus norvegicus. The test can be described thus: Tested for metabolic activation counted as mean number of revertants in strains TA98, TA100, TA1535, and TA1538, three plates per treatment at 0.5 mg per plate, with activation provided by S-9 rat liver homogenates in Ames test. Format: functional, organism-based.
The species named for test [24] is Rattus norvegicus. The test can be described thus: Tested for metabolic activation counted as mean number of revertants in strains TA98, TA100, TA1535, and TA1538, three plates per treatment at 0.15 mg per plate, without activation in the absence of S-9 rat liver homogenates in Ames test. Format: functional, organism-based.
The species entered for test [25] is Rattus norvegicus. The test can be described thus: Tested for metabolic activation counted as mean number of revertants in strains TA98, TA100, TA1535, and TA1538, three plates per treatment at 0.005 mg per plate, without activation in the absence of S-9 rat liver homogenates in Ames test. It counts as functional, organism-based.

On to `COC(=O)CCC(=O)N(O)c1cccc(OCc2nc3ccccc3s2)c1`, for which at 50 mg/kg the inhibition in vivo in test [1] was 6%. Further, the inhibition – broadly, the drop in the measured response relative to a control, in per cent – in test [2] was found to be 79%. Also, the pIC50 (as a rule, the IC50 on a negative log10 scale, so that one unit is a factor of ten) in [3] was 6.44.

Regarding `COC(=O)C1CC(=O)N(c2cccc(OCc3nc4ccccc4o3)c2)C1` (centres undefined), the pIC50 in test [3] was 4.52.

In the case of `COC(=O)CCC(=O)Nc1cccc(OCc2nc3ccccc3s2)c1`, 50 mg/kg produced 63% inhibition in vivo in test [1]. The pIC50 in test [4] is 4.80.

Compound `Cn1c(COc2cccc(N3C(=O)CCC3=O)c2)nc2ccccc21` showed an inhibition in [5] of less than 50%.

Turning to `COC(=O)CCC(=O)N(C)c1cccc(OCc2nc3ccccc3s2)c1`, in [1], 50 mg/kg produced 19% inhibition in vivo. The same compound gave a pIC50 in test [3] of 4.68.

For `COC(=O)CC(=O)Nc1cccc(OCc2nc3ccccc3s2)c1`, the inhibition in vivo (as a rule, the share of the control response that was lost under treatment) at 50 mg/kg in test [1] amounted to 58%. Also, the pIC50 in test [6] was 4.77.

Compound `COC(=O)C1CC(=O)N(c2cccc(OCc3nc4ccccc4n3C)c2)C1` (centres undefined) registered an inhibition in [5] of less than 50%.

Consider `COC(=O)C1CC(=O)N(c2cccc(OCc3ccc4ccccc4n3)c2)C1` (centres undefined), for which the Mean no. of revertants in test [7] worked out at 475; in test [8], 13; in [9] it was 15; in test [10] it was 12; in [11] it was 421; in test [12], 10. The Mean no. of revertants in test [13] came to 16; in test [14], 10; in test [15] it was 84; in [16], 10. Further, in test [1], the inhibition in vivo at 50 mg/kg is 29%. Moreover, the negative logarithm of the IC50 (pIC50) in test [3] was 4.72.

On to `O=C1CCC(=O)N1c1cccc(OCc2ccc3ccccc3n2)c1`, for which, in [5], the inhibition is less than 50%. In addition, at 50 mg/kg the inhibition in vivo in [1] was 26%. For the same compound, the Mean no. of revertants in test [17] came out at 12; in test [18] it was 8; in test [19], 9; in test [20], 7; in test [21], 5; in test [22] it was 7. The values for the Mean no. of revertants in test [23], in test [24] and in test [25] were 45, 43 and 6, respectively.

`COC(=O)CC(=O)Nc1cccc(OCc2nc3ccccc3n2C)c1` displayed an inhibition in test [5] of less than 50%. In addition, at 50 mg/kg the inhibition in vivo in test [1] was 5%.

`O=C(O)CCC(=O)Nc1cccc(OCc2nc3ccccc3s2)c1` displayed an inhibition in test [5] of less than 50%.

In test [3], `COC(=O)C1CC(=O)N(c2cccc(OCc3nc4ccccc4s3)c2)C1` (centres undefined) gave a pIC50 of 4.85.
